Results published in ChEMBL document CHEMBL1148603, “Inhibition of Trypanosoma cruzi hexokinase by bisphosphonates” (J Med Chem, 2006).

Assays:
Dictyostelium discoideum = assay: Cytotoxicity to Dictyostelium discoideum; type: functional, organism-based
Hexokinase = target: T1, Hexokinase (Trypanosoma cruzi, UniProt Q8ST54); assay: Inhibitory activity against Trypanosoma cruzi hexokinase
T1 sequence (Q8ST54 whole entry): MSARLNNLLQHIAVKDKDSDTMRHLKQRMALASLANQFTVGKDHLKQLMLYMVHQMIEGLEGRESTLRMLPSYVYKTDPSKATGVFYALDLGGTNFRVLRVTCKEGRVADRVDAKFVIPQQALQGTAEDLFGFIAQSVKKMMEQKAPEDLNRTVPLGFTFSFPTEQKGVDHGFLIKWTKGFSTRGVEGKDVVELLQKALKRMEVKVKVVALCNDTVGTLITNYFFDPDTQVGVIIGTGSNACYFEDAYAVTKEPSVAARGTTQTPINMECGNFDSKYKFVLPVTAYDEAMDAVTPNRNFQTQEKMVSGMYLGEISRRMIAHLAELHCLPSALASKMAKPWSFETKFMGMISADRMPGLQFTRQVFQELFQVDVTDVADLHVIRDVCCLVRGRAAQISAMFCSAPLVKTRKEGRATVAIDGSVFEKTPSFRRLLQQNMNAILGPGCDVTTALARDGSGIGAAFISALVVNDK
Outline: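 Native glycosomal T. cruzi hexokinase, purified by a previously described procedure. Activity was followed as NADPH formation at 340 nm, coupled to D-glucose-6-phosphate dehydrogenase. Inhibition was reported as IC50.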

KB = assay: Cytotoxicity in human nasopharyngeal carcinoma KB cell line; type: functional; conditions: read-out: LD50 (the source's name)
Outline: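 Human nasopharyngeal carcinoma KB cells were exposed to bisphosphonates up to a highest tested level of 300 µg mL-1. […] The therapeutic index was KB LD50 divided by TcHK IC50.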

Trypanosoma cruzi = assay: Growth inhibition of Trypanosoma cruzi intracellular amastigotes; type: functional, organism-based
TcHK = assay: Therapeutic index TI=LD50(KB)/IC50(TcHK); conditions: human
[1] = KB cells (cytotoxicity) versus TcHK enzyme

| Structure (SMILES) | IC50 (Dictyostelium discoideum) | IC50 (Hexokinase) | CC50 (KB) | IC50 (Trypanosoma cruzi) | selectivity ratio (TcHK; [1]) | selectivity ratio (TcHK) |
| --- | --- | --- | --- | --- | --- | --- |
| CC(C)(C)c1cccc(NC(P(=O)(O)O)P(=O)(O)O)c1 | 75 µM | ≥ 300 µM |  |  |  |  |
| O=P(O)(O)C(O)(Cc1ccncc1)P(=O)(O)O |  | 12.6 µM | 1040 µM |  |  |  |
| O=P(O)(O)C(Nc1cccc(-c2ccc(O)nc2)c1)P(=O)(O)O |  | ≥ 300 µM |  |  |  |  |
| CCn1c2ccccc2c2cc(NC(P(=O)(O)O)P(=O)(O)O)ccc21 | 2050 µM | 0.81 µM | 698 µM | 2.2 µM |  |  |
| CN(CCOc1ccccc1)CCC(O)(P(=O)(O)O)P(=O)(O)O | 2 µM | ≥ 300 µM | 311 µM |  |  |  |
| Cc1cc(-c2cccc(CC(O)(P(=O)(O)O)P(=O)(O)O)c2)c(F)cc1F |  | 2.29 µM |  |  |  |  |
| O=P(O)(O)C(O)(C[n+]1ccccc1)P(=O)(O)O | 3 µM | ≥ 300 µM | ≥ 1060 µM |  |  |  |
| O=P(O)(O)C(Nc1ccc(F)c(-c2ccccc2)c1)P(=O)(O)O |  | 3.63 µM |  |  |  |  |
| CCCNC(P(=O)(O)O)P(=O)(O)O [(PROPYLAMINO)METHYLENEDIPHOSPHONIC ACID] | 4 µM | ≥ 300 µM | 457 µM |  | ≤ 1.5 |  |
| COc1ccc(NC(P(=O)(O)O)P(=O)(O)O)cn1 | 52 µM | ≥ 300 µM | 302 µM |  | ≤ 1 |  |
| O=P(O)(O)C(O)(Cn1cnc2ccccc21)P(=O)(O)O | 2 µM | ≥ 300 µM |  |  |  |  |
| Cc1cccc(Cc2ccc[n+](CC(O)(P(=O)(O)O)P(=O)(O)O)c2)c1 | 889 µM | ≥ 300 µM | 728 µM |  | ≤ 2.4 |  |
| O=P(O)(O)C(O)(Cc1cccnc1)P(=O)(O)O [RISEDRONIC ACID] |  | ≥ 300 µM | 822 µM |  |  |  |
| O=P(O)(O)C(NC1CC1)P(=O)(O)O [(CYCLOPROPYLAMINO)METHYLENEDIPHOSPHONIC ACID] | 30 µM | ≥ 300 µM | 242 µM |  | ≤ 0.8 |  |
| C[N+](C)=c1ccn(CC(O)(P(=O)(O)O)P(=O)(O)O)cc1 | 30 µM | ≥ 300 µM |  |  |  |  |
| O=P(O)(O)C(CNc1cccc(-c2ccccc2)c1)P(=O)(O)O | 62 µM | 3.47 µM | ≥ 560 µM |  | ≥ 162 |  |
| CCCCCCCCCC(O)(P(=O)(O)O)P(=O)(O)O | 10 µM |  | ≥ 892 µM |  |  |  |
| O=P(O)(O)C(Nc1cccc(-c2ccccc2)c1)P(=O)(O)O | 211 µM | 1.95 µM | 827 µM | 47 µM |  |  |
| CCOC(=O)C(Cc1cccc(-c2ccccc2)c1)P(=O)(O)O (centres undefined) |  | ≥ 300 µM |  |  |  |  |
| CC1CCN(C(P(=O)(O)O)P(=O)(O)O)CC1 | 2 µM | ≥ 300 µM | 446 µM |  | ≤ 1.5 |  |

| Structure (SMILES) | IC50 (Dictyostelium discoideum) | IC50 (Hexokinase) | CC50 (KB) | IC50 (Trypanosoma cruzi) | selectivity ratio (TcHK; [1]) | selectivity ratio (TcHK) |
| --- | --- | --- | --- | --- | --- | --- |
| O=P(O)(O)C(Cc1cccc(-c2ccccc2)c1)S(=O)(=O)O (centres undefined) |  | ≥ 300 µM |  |  |  |  |
| O=P(O)(O)C(Nc1cccc(-c2ccc(F)c(F)c2)c1)P(=O)(O)O | 77 µM | 2.75 µM | ≥ 791 µM |  | ≥ 285 |  |
| O=P(O)(O)C(O)(CC12CC3CC(CC(C3)C1)C2)P(=O)(O)O |  | ≥ 300 µM |  |  |  |  |
| O=[N+]([O-])c1cccc(NC(P(=O)(O)O)P(=O)(O)O)c1 [(3-NITROPHENYLAMINO)METHYLENEDIPHOSPHONIC ACID] | 78 µM | 2.4 µM | ≥ 635 µM |  | ≥ 266 |  |
| O=P(O)(O)C(Nc1cccc(Br)c1)P(=O)(O)O | 112 µM | 0.95 µM | ≥ 771 µM |  |  | ≥ 812 |
| C[C@H](NC(P(=O)(O)O)P(=O)(O)O)c1cccc2ccccc12 | 7 µM | ≥ 300 µM |  |  |  |  |
| O=P(O)(O)C(Nc1cccc(CO)c1)P(=O)(O)O | 351 µM | 14.8 µM | ≥ 980 µM |  |  | ≥ 67 |
| O=P(O)(O)CNc1cccc(-c2ccccc2)c1 |  | ≥ 300 µM |  |  |  |  |
| O=P(O)(O)C(Nc1ccc(Cl)cc1Cl)P(=O)(O)O [2,4-DICHLOROPHENYLAMINOMETHYLENEBISPHOSPHONIC ACID] |  | ≥ 300 µM |  |  |  |  |
| CCCCN(CC)C(P(=O)(O)O)P(=O)(O)O [(BUTYL(ETHYL)AMINO)METHYLENEDIPHOSPHONIC ACID] | 4 µM | ≥ 300 µM | ≥ 1060 µM |  |  |  |
| Cc1cccnc1NC(P(=O)(O)O)P(=O)(O)O | 3 µM | 45.7 µM | 840 µM |  |  |  |
| O=P(O)(O)C(CN[C@@H](CO)c1ccccc1)P(=O)(O)O |  | ≥ 300 µM |  |  |  |  |
| CCCCCCCc1ccc(NC(P(=O)(O)O)P(=O)(O)O)cc1 | 10 µM | 1.45 µM | 211 µM |  |  |  |
| O=c1ccc(-c2cccc(CC(O)(P(=O)(O)O)P(=O)(O)O)c2)c[nH]1 |  | ≥ 300 µM |  |  |  |  |
| O=P(O)(O)C(O)(c1cccc(-c2ccccc2)c1)P(=O)(O)O | 103 µM | 34.7 µM | 797 µM |  |  | 23 |
| COCc1cccc(NC(P(=O)(O)O)P(=O)(O)O)c1 | 253 µM | 4.07 µM | ≥ 964 µM |  |  | > 237 |
| O=P(O)(O)C(O)(C[n+]1cccc(-c2ccccc2)c1)P(=O)(O)O | 3 µM | ≥ 300 µM | 12 µM |  | ≤ 0.04 |  |
| O=P(O)(O)C(Nc1ncccc1OCc1ccccc1)P(=O)(O)O | 1 µM | ≥ 300 µM | ≥ 765 µM |  |  |  |
| O=P(O)(O)C(O)(Cn1cnc(-c2ccccc2)c1)P(=O)(O)O | 122 µM | 1.82 µM |  |  |  |  |
